Reference: ChEMBL document CHEMBL3621107, “Ring fusion strategy for synthesis and lead optimization of sulfur-substituted anthra[1,2-c][1,2,5]thiadiazole-6,11-dione derivatives as promising scaffold of antitumor agents” (Eur J Med Chem, 2015)

Tests used:
Format in all cases: functional
[1] = system: SNB-19; test: Cytotoxicity against human SNB19 cells after 48 hrs by SRB assay; details: SNB-19, 48 h
Procedure, shortened: (§1)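 Second-stage NCI-60 panel run by the NCI Developmental Therapeutics Program, covering nine tumour subpanels. Five concentrations were tested: 0.01, 0.1, 1, 10 and 100 μM. Percentage growth at each level was plotted against log10 drug concentration. GI50, TGI and LC50 were read from these dose-response curves. Subpanel MID values were divided into the full-panel MID to give selectivity ratios.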

[2] = Cytotoxicity against human leukemia cells assessed as growth inhibition after 48 hrs by SRB assay; details: Leukemia cell
Procedure, shortened: (§2)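 Values come from the NCI-60 five-dose panel (0.01–100 µM). The subpanel MID is the mean GI50 over the lines of that tumour subpanel. The selectivity ratio is the full-panel MID divided by the subpanel MID; 3–6 is rated moderate and >6 high.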

[3] = system: RPMI-8226; test: Cytotoxicity against human RPMI8226 cells after 48 hrs by SRB assay; details: RPMI-8226, 48 h; procedure, shortened: as §1
[4] = system: KM12; test: Cytotoxicity against human KM12 cells after 48 hrs by SRB assay; details: KM12, 48 h
Procedure, shortened: (§3)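 NCI-60 human tumour cell panel screen, second stage, run by the NCI Developmental Therapeutics Program. Compounds were tested at five concentrations (0.01, 0.1, 1, 10 and 100 μM). Percentage growth was plotted against log10 concentration for each cell line. GI50, TGI and LC50 were taken from these dose-response curves.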

[5] = system: HT-29; test: Cytotoxicity against human HT-29 cells after 48 hrs by SRB assay; details: HT-29, 48 h; procedure, shortened: as §3
[6] = system: DU-145; test: Cytotoxicity against human DU145 cells after 48 hrs by SRB assay; details: DU-145, 48 h; procedure, shortened: as §3
[7] = Cytotoxicity against human colon cancer cells assessed as growth inhibition after 48 hrs by SRB assay; details: Cancer cell lines; procedure, shortened: as §2
[8] = system: HCT-15; test: Cytotoxicity against human HCT15 cells after 48 hrs by SRB assay; details: HCT-15, 48 h; procedure, shortened: as §3
[9] = system: SF-295; test: Cytotoxicity against human SF295 cells after 48 hrs by SRB assay; details: SF-295, 48 h; procedure, shortened: as §1
[10] = system: OVCAR-3; test: Cytotoxicity against human OVCAR3 cells after 48 hrs by SRB assay; details: OVCAR-3, 48 h; for CC50: read-out: LC50 (the source's name); procedure, shortened: as §1
[11] = system: NCI/ADR-RES; test: Cytotoxicity against human NCI/ADR-RES cells after 48 hrs by SRB assay; procedure, shortened: as §1
[12] = system: NCI-H522; test: Cytotoxicity against human NCI-H522 cells after 48 hrs by SRB assay; details: NCI-H522, 48 h; procedure, shortened: as §1
[13] = system: IGROV-1; test: Cytotoxicity against human IGROV1 cells after 48 hrs by SRB assay; details: IGROV-1, 48 h; procedure, shortened: as §3
[14] = system: SW-620; test: Cytotoxicity against human SW620 cells after 48 hrs by SRB assay; details: SW-620, 48 h
Procedure, shortened: (§4)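 NCI-60 five-dose study run by NCI DTP at 0.01, 0.1, 1, 10 and 100 µM. Percentage growth at each level was plotted against log10 concentration for each line, and GI50, TGI and LC50 were read from the dose-response curves.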

[15] = system: K562; test: Cytotoxicity against human K562 cells after 48 hrs by SRB assay; details: K562, 48 h; procedure, shortened: as §3
[16] = system: CAKI-1; test: Cytotoxicity against human Caki1 cells after 48 hrs by SRB assay; details: CAKI-1, 48 h; procedure, shortened: as §3
[17] = system: TK-10; test: Cytotoxicity against human TK10 cells after 48 hrs by SRB assay; details: TK-10, 48 h; procedure, shortened: as §4
[18] = system: SN12C; test: Cytotoxicity against human SN12C cells after 48 hrs by SRB assay; details: for CC50: read-out: LC50 (the source's name); procedure, shortened: as §1
[19] = system: U-251; test: Cytotoxicity against human U251 cells after 48 hrs by SRB assay; details: U-251, 48 h; procedure, shortened: as §4
[20] = system: A549; test: Cytotoxicity against human A549 cells after 48 hrs by SRB assay; details: A549, 48 h; procedure, shortened: as §3
[21] = system: SF-539; test: Cytotoxicity against human SF539 cells after 48 hrs by SRB assay; details: SF-539, 48 h; procedure, shortened: as §1
[22] = system: UO-31; test: Cytotoxicity against human UO31 cells after 48 hrs by SRB assay; details: UO-31, 48 h; procedure, shortened: as §4
[23] = system: COLO 205; test: Cytotoxicity against human COLO205 cells after 48 hrs by SRB assay; details: COLO 205, 48 h; procedure, shortened: as §3
[24] = Cytotoxicity against human renal cancer cells assessed as growth inhibition after 48 hrs by SRB assay; details: Cancer cell lines; procedure, shortened: as §2
[25] = system: MDA-MB-468; test: Cytotoxicity against human MDA-MB-468 cells after 48 hrs by SRB assay; details: MDA-MB-468, 48 h; procedure, shortened: as §1
[26] = system: SK-OV-3; test: Cytotoxicity against human SKOV3 cells after 48 hrs by SRB assay; details: SK-OV-3, 48 h; procedure, shortened: as §1
[27] = system: HCT-116; test: Cytotoxicity against human HCT116 cells after 48 hrs by SRB assay; details: HCT-116, 48 h; for CC50: read-out: LC50 (the source's name); procedure, shortened: as §3
[28] = system: SNB-75; test: Cytotoxicity against human SNB75 cells after 48 hrs by SRB assay; details: SNB-75, 48 h; procedure, shortened: as §4
[29] = system: UACC-257; test: Cytotoxicity against human UACC257 cells after 48 hrs by SRB assay; details: UACC-257, 48 h; procedure, shortened: as §4
[30] = system: HOP-92; test: Cytotoxicity against human HOP92 cells after 48 hrs by SRB assay; details: HOP-92, 48 h; procedure, shortened: as §3

O=C1c2ccccc2C(=O)c2c1cc(Sc1cccc(Cl)c1)c1nsnc21
GI50 [1]: 8.64 µM | LC50 [1]: 47.1 µM | TGI [1]: 21.2 µM | GI50 [2]: 1.59 µM | GI50 [3]: 1.42 µM | LC50 [3]: > 100 µM | TGI [3]: 6.32 µM | GI50 [4]: 12 µM | LC50 (concentration killing 50% of cells) [4]: 65.7 µM | TGI [4]: 28 µM | GI50 [5]: 20.1 µM | LC50 [5]: 100 µM | TGI [5]: 66.7 µM | GI50 [6]: 2.27 µM | LC50 [6]: 14.3 µM | TGI [6]: 5.09 µM | GI50 [7]: 10.5 µM | GI50 [8]: 2.71 µM | LC50 [8]: 47.1 µM | TGI [8]: 11.3 µM | GI50 [9]: 7.84 µM | LC50 [9]: 57.9 µM | TGI [9]: 22.9 µM | GI50 [10]: 0.45 µM | TGI [10]: 1.74 µM | CC50 [10]: 6.5 µM | GI50 [11]: 0.5 µM | LC50 (concentration killing 50% of cells) [11]: > 100 µM | TGI [11]: 4.59 µM | GI50 [12]: 1.84 µM | LC50 (concentration giving 50% net cell kill) [12]: 9.91 µM | TGI [12]: 4.26 µM | GI50 [13]: 2.07 µM | LC50 [13]: 26.7 µM | TGI [13]: 5.37 µM | GI50 [14]: 2.29 µM | LC50 (50% lethal concentration) [14]: 28.3 µM | TGI [14]: 5.21 µM | GI50 [15]: 2.41 µM | LC50 [15]: > 100 µM | TGI [15]: 7.27 µM | GI50 [16]: 2.67 µM | LC50 (concentration causing 50% net cell kill) [16]: > 100 µM | TGI [16]: 9.15 µM | GI50 [17]: 5.31 µM | LC50 (concentration killing 50% of cells) [17]: 39.9 µM | TGI [17]: 14.8 µM | GI50 [18]: 1.05 µM | TGI [18]: 2.58 µM | CC50 [18]: 6.35 µM | GI50 [19]: 1.7 µM | LC50 [19]: 9.39 µM | TGI [19]: 4 µM | GI50 [20]: 6.66 µM | LC50 (concentration killing 50% of cells) [20]: 73.6 µM | TGI [20]: 24.4 µM | GI50 [21]: 2.19 µM | LC50 [21]: 7.55 µM | TGI [21]: 4.07 µM | GI50 [22]: 1.78 µM | LC50 [22]: 9.73 µM | TGI [22]: 4.16 µM | GI50 [23]: 20 µM | LC50 [23]: 61.3 µM | TGI [23]: 35 µM | GI50 [24]: 3.81 µM | GI50 [25]: 0.95 µM | LC50 [25]: 5.1 µM | TGI [25]: 2.23 µM | GI50 [26]: 3.97 µM | LC50 [26]: 34.8 µM | TGI [26]: 12.1 µM | GI50 [27]: 0.44 µM | TGI [27]: 2.66 µM | CC50 [27]: 16.3 µM | GI50 [28]: 1.99 µM | LC50 (concentration killing 50% of cells) [28]: 23.7 µM | TGI [28]: 6.23 µM | GI50 [29]: 1.52 µM | LC50 [29]: 6.54 µM | TGI [29]: 3.15 µM | GI50 [30]: 2.3 µM | LC50 (concentration giving 50% net cell kill) [30]: 15.8 µM | TGI [30]: 5.23 µM

O=C1c2ccccc2C(=O)c2c1cc(Sc1ccccc1Br)c1nsnc21
GI50 [1]: 32.2 µM | LC50 [1]: > 50 µM | TGI [1]: > 50 µM | GI50 [2]: 12.8 µM | GI50 [3]: 11.3 µM | LC50 [3]: > 50 µM | TGI [3]: > 50 µM | GI50 [4]: 41.9 µM | LC50 (concentration killing 50% of cells) [4]: > 50 µM | TGI [4]: > 50 µM | GI50 [5]: > 50 µM | LC50 [5]: > 50 µM | TGI [5]: > 50 µM | GI50 [6]: 21.5 µM | LC50 [6]: > 50 µM | TGI [6]: > 50 µM | GI50 [7]: 21.4 µM | GI50 [8]: 12.3 µM | LC50 [8]: > 50 µM | TGI [8]: > 50 µM | GI50 [9]: 40.6 µM | LC50 [9]: > 50 µM | TGI [9]: > 50 µM | GI50 [10]: 10.2 µM | TGI [10]: 22.8 µM | CC50 [10]: > 50 µM | GI50 [11]: 10.4 µM | LC50 (concentration killing 50% of cells) [11]: > 50 µM | TGI [11]: 36.9 µM | GI50 [12]: 14.9 µM | LC50 (concentration giving 50% net cell kill) [12]: > 50 µM | TGI [12]: > 50 µM | GI50 [13]: 19.1 µM | LC50 [13]: > 50 µM | GI50 [14]: 23.6 µM | LC50 (50% lethal concentration) [14]: > 50 µM | TGI [14]: > 50 µM | GI50 [15]: 18.5 µM | LC50 [15]: > 50 µM | TGI [15]: > 50 µM | GI50 [16]: 17.2 µM | LC50 (concentration causing 50% net cell kill) [16]: > 50 µM | TGI [16]: > 50 µM | GI50 [17]: 29.7 µM | LC50 (concentration killing 50% of cells) [17]: > 50 µM | TGI [17]: > 50 µM | GI50 [18]: 10.5 µM | TGI [18]: 39.7 µM | CC50 [18]: > 50 µM | GI50 [19]: 10.9 µM | LC50 [19]: > 50 µM | TGI [19]: 31.7 µM | GI50 [20]: > 50 µM | LC50 (concentration killing 50% of cells) [20]: > 50 µM | TGI [20]: > 50 µM | GI50 [21]: 10.3 µM | LC50 [21]: 40.5 µM | TGI [21]: 20.5 µM | GI50 [22]: 14.9 µM | LC50 [22]: > 50 µM | TGI [22]: > 50 µM | GI50 [23]: > 50 µM | LC50 [23]: > 50 µM | TGI [23]: > 50 µM | GI50 [24]: 14.5 µM | GI50 [25]: 0.95 µM | LC50 [25]: 4.2 µM | TGI [25]: 2 µM | GI50 [26]: 21 µM | LC50 [26]: > 50 µM | TGI [26]: > 50 µM | GI50 [27]: 7.87 µM | TGI [27]: 19.9 µM | CC50 [27]: > 50 µM | GI50 [28]: 14.9 µM | LC50 (concentration killing 50% of cells) [28]: > 50 µM | TGI [28]: > 50 µM | GI50 [29]: 8.56 µM | LC50 [29]: > 50 µM | TGI [29]: 20.9 µM | GI50 [30]: 18.4 µM | LC50 (concentration giving 50% net cell kill) [30]: > 50 µM | TGI [30]: > 50 µM
